Laboratory results: ChEMBL document CHEMBL2169796, “Antiproliferative and antimigratory actions of synthetic long chain n-3 monounsaturated fatty acids in breast cancer cells that overexpress cyclooxygenase-2” (J Med Chem, 2012)
pEC50, pIC50: −log10 of the molar value. The source made the active and inactive calls. No cut-off for these calls is given here.

What was measured:
[1] = tested on: MDA-MB-468; assay: Cytotoxicity against human MDA-MB-468 cells assessed as reduction in viable cells after 48 hrs by trypan blue exclusion assay; type: functional
Outline: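 COX-2-overexpressing MDA-MB-468 transfectants exposed to fatty acids at 20 and 50 μM for 48 h; viable cells counted by trypan blue exclusion, expressed as decrease from control.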

[2] = tested on: MDA-MB-468; assay: Proapoptotic activity in human MDA-MB-468 cells assessed as activation of caspase-3 by luminometry; type: functional, cell-based
[3] = tested on: MDA-MB-468; assay: Antiproliferative activity against human MDA-MB-468 cells after 24 hrs by MTT assay; type: functional, cell-based
[4] = tested on: MDA-MB-468; assay: Antiproliferative activity against human MDA-MB-468 cells after 48 hrs by MTT assay; type: functional, cell-based; conditions: MDA-MB-468, 48 h
[5] = target: T1, Prostaglandin G/H synthase 2 (Homo sapiens) (UniProt P35354); assay: Inhibition of peroxidase activity of COX-2 overexpressed in human MDA-MB-468 cells at 50 uM by spectrophotometry; values are per cent of control
T1 sequence (whole entry): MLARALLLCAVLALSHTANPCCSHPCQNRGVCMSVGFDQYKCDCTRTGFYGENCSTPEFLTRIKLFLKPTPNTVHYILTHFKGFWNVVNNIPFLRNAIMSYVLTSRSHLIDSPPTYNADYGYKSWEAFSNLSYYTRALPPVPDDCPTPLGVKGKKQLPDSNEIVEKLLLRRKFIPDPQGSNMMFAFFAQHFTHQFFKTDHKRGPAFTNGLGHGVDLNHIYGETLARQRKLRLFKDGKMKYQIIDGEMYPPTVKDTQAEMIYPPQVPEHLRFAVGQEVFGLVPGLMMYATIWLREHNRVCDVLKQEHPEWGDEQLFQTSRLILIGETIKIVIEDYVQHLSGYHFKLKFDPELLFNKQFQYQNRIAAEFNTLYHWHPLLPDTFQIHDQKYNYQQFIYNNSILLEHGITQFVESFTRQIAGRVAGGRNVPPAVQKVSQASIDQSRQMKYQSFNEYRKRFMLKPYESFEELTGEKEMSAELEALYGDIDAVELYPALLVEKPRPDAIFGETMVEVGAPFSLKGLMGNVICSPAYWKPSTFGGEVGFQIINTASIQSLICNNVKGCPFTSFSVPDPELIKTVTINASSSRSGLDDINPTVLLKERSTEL

[6] = tested on: MDA-MB-468; assay: Inhibition of cell invasion in human MDA-MB-468 cells overexpressing COX-2 at 20 uM after 20 hrs by matrigel droplet assay relative to untreated-control; values are per cent of control; conditions: MDA-MB-468, 20 h
[7] = target: T1, Prostaglandin G/H synthase 2 (Homo sapiens); assay: Inhibition of COX-2 overexpressed in human MDA-MB-468 cell lysate assessed as reduction in arachidonic acid-induced PGE2 formation at 50 uM by LC-MS-MS assay; values are per cent of control
[8] = target: T1, Prostaglandin G/H synthase 2 (Homo sapiens); assay: Inhibition of COX2 overexpressed in human MDA-MB-468 cells assessed as reduction in basal PGE2 level at 50 uM over 48 hrs by LC-MS-MS assay relative to control; values are per cent of control
[9] = target: T1, Prostaglandin G/H synthase 2 (Homo sapiens); assay: Inhibition of COX2 overexpressed in human MDA-MB-468 cells assessed as reduction in arachidonic acid-induced PGE2 production at 50 uM over 48 hrs by LC-MS-MS assay relative to control; values are per cent of control
[10] = target: T1, Prostaglandin G/H synthase 2 (Homo sapiens); assay: Inhibition of COX-2 overexpressed in human MDA-MB-468 cell lysate assessed as reduction in arachidonic acid-induced PGE2 formation at 50 uM by LC-MS-MS assay; type: cell-free
Outline: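 Lysate of confluent COX-2-overexpressing MDA-MB-468 cells incubated with heme (10 μM), arachidonic acid (20 μM) and analogue (50 μM) in Tris-HCl 100 mM pH 8.0; quenched with ice-cold acetonitrile plus PGE2-d4, SPE cleanup, PGE2 quantified by negative-ion ESI LC-MS-MS.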

[11] = target: T1, Prostaglandin G/H synthase 2 (Homo sapiens); assay: Inhibition of COX2 overexpressed in human MDA-MB-468 cells assessed as reduction in basal PGE2 level at 50 uM over 48 hrs by LC-MS-MS assay relative to control; type: cell-based
Outline: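 Intact COX-2-overexpressing MDA-MB-468 cells given fatty acid (50 μM) for 48 h without added substrate; basal PGE2 in medium measured by LC-MS-MS, as % of control.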

[12] = tested on: MDA-MB-468; assay: Inhibition of cell invasion in human MDA-MB-468 cells overexpressing COX-2 at 20 uM after 20 hrs by matrigel droplet assay relative to untreated-control; type: functional
Outline: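 Cells (3.5 × 10^6/mL) mixed with Matrigel, 20 μL droplets set 5 min at 37 °C, then covered with endothelial growth medium-2 with 10% FBS containing fatty acid (10 or 20 μM) for 20 h at 37 °C, 5% CO2; cells migrating out of droplets counted by phase-contrast microscopy, vs DMSO control.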

[13] = tested on: MDA-MB-468; assay: Inhibition of cell invasion in human MDA-MB-468 cells overexpressing COX-2 at 10 uM after 20 hrs by matrigel droplet assay relative to untreated-control; values are per cent of control; conditions: MDA-MB-468, 20 h

| SMILES | pEC50 [2] | pIC50 [4] | residual activity [5] [%] | residual activity [7] [%] | residual activity [8] [%] | residual activity [9] [%] | inhibition [10] | inhibition [11] | Activity [1] | Activity [3] | level, % of control at 20 µM [6] [%] | inhibition [12] | level, % of control at 10 µM [13] [%] |
| --- | --- | --- | --- | --- | --- | --- | --- | --- | --- | --- | --- | --- | --- |
| CC/C=C\CCCCCCCCCCCCC(=O)O | 4.16 | < 4.00 |  |  |  |  |  | inactive | inactive | Dose-dependent effect |  | inactive |  |
| CC/C=C\CCCCCCCCCCCC(=O)O | < 4.00 | < 4.00 |  |  |  |  |  | inactive | 25% | Dose-dependent effect |  | inactive |  |
| CC/C=C\C/C=C\C/C=C\C/C=C\C/C=C\CCCC(=O)O [ICOSAPENT] | < 4.00 | < 4.00 |  |  |  |  |  |  |  |  |  |  |  |
| CCCCC/C=C\C/C=C\C/C=C\C/C=C\CCCC(=O)O [ARACHIDONIC ACID] | < 4.00 | < 4.00 |  |  |  |  |  |  |  |  |  |  |  |

Stronger by pEC50 [2], values ahead:

| pEC50 [2] | pIC50 [4] | residual activity [5] [%] | residual activity [7] [%] | residual activity [8] [%] | residual activity [9] [%] | inhibition [10] | inhibition [11] | SMILES | Activity [1] | Activity [3] | level, % of control at 20 µM [6] [%] | inhibition [12] | level, % of control at 10 µM [13] [%] |
| --- | --- | --- | --- | --- | --- | --- | --- | --- | --- | --- | --- | --- | --- |
| 4.27 | < 4.00 |  |  |  |  |  | inactive | CC/C=C\CCCCCCCCCCCCCC(=O)O | inactive | Dose-dependent effect |  | inactive |  |
| 4.37 | 4.44 | 71 |  |  |  | Active | inactive | CC/C=C\CCCCCCCCCCCCCCC(=O)O | 20% | Dose-dependent effect |  | inactive |  |
| 4.37 | 4.51 | 62 | 42 | 46 |  |  |  | CC/C=C\CCCCCCCCCCCCCCCC(=O)O | inactive | Dose-dependent effect | 75 |  |  |
| 4.59 | 4.68 | 58 | 42 | 45 | 40 |  |  | CC/C=C\CCCCCCCCCCCCCCCCCC(=O)O | inactive | Dose-dependent effect | 48 |  | 48 |
| 4.92 | 5.03 | 54 | 42 | 49 | 40 |  |  | CC/C=C\CCCCCCCCCCCCCCCCC(=O)O | inactive | Dose-dependent effect | 59 |  |  |
